Values belong to the compound of their own block, whether it stands above or below them. The source made the active and inactive calls. No cut-off for these calls is given here.
Key:
[1] = Oral bioavailability in mouse at 10 mg/kg; type: ADME, organism-based; details: in vivo
NCI-H716 = assay: Antiproliferative activity against human NCI-H716 cells assessed as reduction in cell viability measured for 72 hrs by celltiter-glo reagent based assay; type: functional; details: NCI-H716, 72 h
Procedure, shortened: (§1)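 Cancer lines KATO III, SNU16, NCI-H716, NCI-H1975, MV-4-11 and HEK293T treated 72 h; antiproliferative IC50 given as mean ± s.d. from three independent biological experiments.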

SNU-16 [2] = assay: Antitumor activity against human SNU-16 cells xenografted in BALB/c nude mouse assessed as tumor growth inhibition at 20 mg/kg, po administered for 15 days and measured on day 2; type: functional; details: SNU-16, 48 h, time 2 day, read-out: TGI
Procedure, shortened: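 Female BALB/c nude mice, 5 weeks old (20–22 g), s.c. right-flank SNU-16 implants, randomized by body weight into groups (n = 5) once tumours reached 50–100 mm3. Dosing 20 mg/kg/day intragastric in 0.5% CMC-Na for 15 d; vehicle controls. Tumour width and length measured every 2 days; tumours harvested 4 h after last dose and lysates immunoblotted for pFGFR, FGFR2, pPLCγ, pErk.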

SNU-16 [3] = assay: Antiproliferative activity against human SNU-16 cells assessed as reduction in cell viability measured for 72 hrs by celltiter-glo reagent based assay; type: functional; details: SNU-16, 72 h; procedure, shortened: as §1
[4] = test system: KATO III stomach cancer cell line; assay: Antiproliferative activity against human KATO III stomach cancer cell line assessed as reduction in cell viability measured for 72 hrs by celltiter-glo reagent based assay; type: functional; procedure, shortened: as §1
[5] = target: T1, Protein cereblon/Fibroblast growth factor receptor 2 (Homo sapiens, UniProt P21802+Q96SW2); assay: PROTAC activity at CRBN/FGFR2 in human KATO III stomach cancer cell line assessed as FGFR2 degradation by measuring FGFR2 expression level at 100 to 500 nM measured for 6 hrs by Western blotting analysis; type: cell-based; details: dose 100-500 nM
Procedure, shortened: (§2)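 KATO III cells treated 6 h across 0.5–10,000 nM (DMSO stock, final DMSO below 0.5%); FGFR2 immunoblotted, quantified as FGFR2/β-actin ratio normalized to DMSO-treated cells, three independent biological experiments; DC50 and Dmax derived from the curve.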
Target sequence in this assay (P21802 22-821 limits assumed): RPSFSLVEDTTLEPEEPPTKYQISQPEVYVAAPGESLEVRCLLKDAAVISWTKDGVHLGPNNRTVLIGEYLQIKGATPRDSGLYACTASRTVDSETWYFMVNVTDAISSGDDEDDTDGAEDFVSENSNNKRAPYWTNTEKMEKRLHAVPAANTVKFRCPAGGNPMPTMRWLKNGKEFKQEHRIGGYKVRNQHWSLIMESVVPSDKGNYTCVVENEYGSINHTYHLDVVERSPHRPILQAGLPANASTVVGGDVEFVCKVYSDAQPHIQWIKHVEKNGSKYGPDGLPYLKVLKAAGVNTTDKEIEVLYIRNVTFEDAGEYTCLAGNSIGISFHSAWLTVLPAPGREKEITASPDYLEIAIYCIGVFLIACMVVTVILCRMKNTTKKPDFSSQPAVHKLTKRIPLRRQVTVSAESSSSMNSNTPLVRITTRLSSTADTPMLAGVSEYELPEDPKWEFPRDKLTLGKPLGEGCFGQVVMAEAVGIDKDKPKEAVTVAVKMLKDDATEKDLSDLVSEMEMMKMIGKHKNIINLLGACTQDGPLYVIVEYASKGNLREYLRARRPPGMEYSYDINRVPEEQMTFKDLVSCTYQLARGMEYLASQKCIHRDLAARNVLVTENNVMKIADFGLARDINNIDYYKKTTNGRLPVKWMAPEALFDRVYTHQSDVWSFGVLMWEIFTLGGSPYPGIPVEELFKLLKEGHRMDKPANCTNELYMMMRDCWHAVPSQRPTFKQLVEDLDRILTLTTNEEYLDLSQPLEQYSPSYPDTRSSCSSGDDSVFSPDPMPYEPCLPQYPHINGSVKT
Target sequence in this assay (Q96SW2 whole entry partner): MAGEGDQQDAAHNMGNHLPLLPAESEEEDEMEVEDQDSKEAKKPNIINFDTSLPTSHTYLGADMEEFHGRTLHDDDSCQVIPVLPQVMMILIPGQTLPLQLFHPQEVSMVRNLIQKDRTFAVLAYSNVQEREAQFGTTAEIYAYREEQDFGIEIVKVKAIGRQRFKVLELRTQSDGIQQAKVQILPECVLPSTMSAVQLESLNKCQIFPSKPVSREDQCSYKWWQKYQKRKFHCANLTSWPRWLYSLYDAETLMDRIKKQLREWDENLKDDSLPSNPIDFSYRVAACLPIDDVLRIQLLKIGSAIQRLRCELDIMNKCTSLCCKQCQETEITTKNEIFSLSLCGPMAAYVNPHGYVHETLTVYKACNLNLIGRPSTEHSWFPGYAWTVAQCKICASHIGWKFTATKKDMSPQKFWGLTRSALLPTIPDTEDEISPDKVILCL

[6] = target: T1, Protein cereblon/Fibroblast growth factor receptor 2; assay: PROTAC activity at CRBN/FGFR2 in human KATO III stomach cancer cell line assessed as FGFR2 degradation by measuring FGFR2 expression level at 15 uM measured for 6 hrs by Western blotting analysis; type: cell-based
Target sequence in this assay (P21802 22-821 limits assumed): as the sequence (P21802 22-821 limits assumed) above
Target sequence in this assay (Q96SW2 whole entry partner): as the sequence (Q96SW2 whole entry partner) above

[7] = Antiproliferative activity against human HEK293T cells assessed as reduction in cell viability measured for 72 hrs by celltiter-glo reagent based assay; type: toxicity, HEK-293T; procedure, shortened: as §1
NCI-H1975 = assay: Antiproliferative activity against human NCI-H1975 cells assessed as reduction in cell viability measured for 72 hrs by celltiter-glo reagent based assay; type: functional; details: NCI-H1975, 72 h; procedure, shortened: as §1
MV4-11 = assay: Antiproliferative activity against human MV4-11 cells assessed as reduction in cell viability measured for 72 hrs by celltiter-glo reagent based assay; type: functional; details: MV4-11, 72 h; procedure, shortened: as §1
[8] = target: T1, Protein cereblon/Fibroblast growth factor receptor 2; assay: PROTAC activity at CRBN/FGFR2 in human KATO III stomach cancer cell line assessed as FGFR2 degradation measured for 6 hrs by immunoblot analysis; type: cell-based
Procedure, shortened: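 KATO III cells treated for 6 h at the stated concentrations, added from 10 mM DMSO stocks (final DMSO below 0.5%). Cells were washed with PBS and lysed in 2× loading buffer, then run on SDS-PAGE and blotted to PVDF. Anti-FGFR2 was applied overnight at 4 °C, with ECL detection. FGFR2 was expressed as FGFR2/β-actin, normalized to DMSO-treated cells, from three independent biological experiments.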
Target sequence in this assay (P21802 22-821 limits assumed): as the sequence (P21802 22-821 limits assumed) above
Target sequence in this assay (Q96SW2 whole entry partner): as the sequence (Q96SW2 whole entry partner) above

[9] = target: T1, Protein cereblon/Fibroblast growth factor receptor 2; assay: PROTAC activity at CRBN/FGFR2 in human KATO III stomach cancer cell line assessed as FGFR2 degradation by measuring FGFR2 expression level at 500 nM measured for 6 hrs by Western blotting analysis relative to control; type: cell-based; procedure, shortened: as §2
Target sequence in this assay (P21802 22-821 limits assumed): as the sequence (P21802 22-821 limits assumed) above
Target sequence in this assay (Q96SW2 whole entry partner): as the sequence (Q96SW2 whole entry partner) above

[10] = target: T1, Protein cereblon/Fibroblast growth factor receptor 2; assay: PROTAC activity at CRBN/FGFR2 in human KATO III stomach cancer cell line assessed as FGFR2 degradation by measuring FGFR2 expression level measured for 6 hrs by Western blotting analysis; type: cell-based; procedure, shortened: as §2
Target sequence in this assay (P21802 whole entry): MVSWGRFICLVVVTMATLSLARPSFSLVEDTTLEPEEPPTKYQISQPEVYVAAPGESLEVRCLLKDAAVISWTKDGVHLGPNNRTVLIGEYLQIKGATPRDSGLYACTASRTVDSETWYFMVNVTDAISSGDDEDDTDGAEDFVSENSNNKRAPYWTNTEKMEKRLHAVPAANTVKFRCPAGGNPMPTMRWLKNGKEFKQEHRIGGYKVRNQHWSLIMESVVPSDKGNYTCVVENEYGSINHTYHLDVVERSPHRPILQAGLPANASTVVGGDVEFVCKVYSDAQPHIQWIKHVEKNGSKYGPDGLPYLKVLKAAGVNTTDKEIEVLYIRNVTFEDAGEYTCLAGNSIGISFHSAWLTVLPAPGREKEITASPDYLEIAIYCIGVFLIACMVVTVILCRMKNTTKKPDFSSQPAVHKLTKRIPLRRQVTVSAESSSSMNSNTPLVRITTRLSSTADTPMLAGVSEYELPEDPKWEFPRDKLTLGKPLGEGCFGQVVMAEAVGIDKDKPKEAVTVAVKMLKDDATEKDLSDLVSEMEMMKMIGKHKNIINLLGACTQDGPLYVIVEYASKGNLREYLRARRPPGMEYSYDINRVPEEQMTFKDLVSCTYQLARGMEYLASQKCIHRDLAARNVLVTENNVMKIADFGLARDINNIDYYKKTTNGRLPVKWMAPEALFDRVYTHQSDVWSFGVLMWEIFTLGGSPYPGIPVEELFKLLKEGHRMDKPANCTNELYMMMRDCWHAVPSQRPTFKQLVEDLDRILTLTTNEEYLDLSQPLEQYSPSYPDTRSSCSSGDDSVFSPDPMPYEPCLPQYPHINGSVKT
Target sequence in this assay (Q96SW2 whole entry): as the sequence (Q96SW2 whole entry partner) above

Compound: COc1cc(OC)c(Cl)c(NC(=O)N(C)c2cc(Nc3ccc(N4CCN(CC(=O)N[C@H](C(=O)N5C[C@H](O)C[C@H]5C(=O)N[C@@H](C)c5ccc(-c6scnc6C)cc5)C(C)(C)C)CC4)cc3)ncn2)c1Cl
bioavailability [1]: 0.2%

Compound: CCN1CCN(c2ccc(Nc3cc(N(C)C(=O)Nc4c(Cl)c(OC)cc(OC)c4Cl)ncn3)cc2)CC1 [INFIGRATINIB]
IC50 (NCI-H716): 65.9 nM
inhibition in vivo at 20 mg/kg (SNU-16 [2]): 53.7%
IC50 (SNU-16 [3]): 95.4 nM
IC50 [4]: 60.3 nM

Compound: COc1cc(OC)c(Cl)c(NC(=O)N(C)c2cc(Nc3ccc(N4CCN(C(=O)CCCCCCCCCCCNc5cccc6c5C(=O)N(C5CCC(=O)NC5=O)C6=O)CC4)cc3)ncn2)c1Cl (centres undefined)
Activity [5]: inactive

Compound: COc1cc(OC)c(Cl)c(NC(=O)N(C)c2cc(Nc3ccc(N4CCN(CC(=O)NCCOCCOCCNC(=O)C5CCN(c6ccc7c(c6)C(=O)N(C6CCC(=O)NC6=O)C7=O)CC5)CC4)cc3)ncn2)c1Cl (centres undefined)
Activity [6]: inactive

Compound: COc1cc(OC)c(Cl)c(NC(=O)N(C)c2cc(Nc3ccc(N4CCN(C(=O)C5CCN(c6ccc7c(c6)C(=O)N(C6CCC(=O)N(C)C6=O)C7=O)CC5)CC4)cc3)ncn2)c1Cl (centres undefined)
IC50 at 72 h [7]: > 10000 nM
IC50 (NCI-H716): 99.5 nM
IC50 (SNU-16 [3]): 108 nM
IC50 (NCI-H1975): > 10000 nM
IC50 [4]: 497 nM
IC50 (MV4-11): > 10000 nM
Activity [8]: inactive

Other lines, results leading:

Activity [5]: inactive
Compound: COc1cc(OC)c(Cl)c(NC(=O)N(C)c2cc(Nc3ccc(N4CCN(CC(=O)NCCNc5cccc6c5C(=O)N(C5CCC(=O)NC5=O)C6=O)CC4)cc3)ncn2)c1Cl (centres undefined)

Activity ([9]; DEGRADER): 40%
Compound: COc1cc(OC)c(Cl)c(NC(=O)N(C)c2cc(Nc3ccc(N4CCN(C(=O)CCCCCCCNc5cccc6c5C(=O)N(C5CCC(=O)NC5=O)C6=O)CC4)cc3)ncn2)c1Cl (centres undefined)

Activity [9]: 66%
Activity ([9]; DEGRADER): 20%
DC50 [10]: 41.5 nM
Compound: COc1cc(OC)c(Cl)c(NC(=O)N(C)c2cc(Nc3ccc(N4CCN(CC(=O)NCCCCCNc5cccc6c5C(=O)N(C5CCC(=O)NC5=O)C6=O)CC4)cc3)ncn2)c1Cl (centres undefined)
